Results as given in ChEMBL document CHEMBL4837222, “Design and synthesis of novel benzothiophene analogs as selective estrogen receptor covalent antagonists against breast cancer” (Eur J Med Chem, 2021).
Active and inactive are the calls of the source. No cut-off for these calls is given here.

How the values were obtained:
[1] = target: T1, Estrogen receptor (Homo sapiens) (UniProt P03372); assay: Covalent antagonist activity at ERalpha in human MCF7 cells assessed as decrease in estradiol-induced TFF1 mRNA expression level at 0.25 to 10 uM measured after 24 hrs by RT-PCR analysis; format: cell-based; conditions: filed as antagonist, dose 0.25-10 µM
T1 sequence (whole entry): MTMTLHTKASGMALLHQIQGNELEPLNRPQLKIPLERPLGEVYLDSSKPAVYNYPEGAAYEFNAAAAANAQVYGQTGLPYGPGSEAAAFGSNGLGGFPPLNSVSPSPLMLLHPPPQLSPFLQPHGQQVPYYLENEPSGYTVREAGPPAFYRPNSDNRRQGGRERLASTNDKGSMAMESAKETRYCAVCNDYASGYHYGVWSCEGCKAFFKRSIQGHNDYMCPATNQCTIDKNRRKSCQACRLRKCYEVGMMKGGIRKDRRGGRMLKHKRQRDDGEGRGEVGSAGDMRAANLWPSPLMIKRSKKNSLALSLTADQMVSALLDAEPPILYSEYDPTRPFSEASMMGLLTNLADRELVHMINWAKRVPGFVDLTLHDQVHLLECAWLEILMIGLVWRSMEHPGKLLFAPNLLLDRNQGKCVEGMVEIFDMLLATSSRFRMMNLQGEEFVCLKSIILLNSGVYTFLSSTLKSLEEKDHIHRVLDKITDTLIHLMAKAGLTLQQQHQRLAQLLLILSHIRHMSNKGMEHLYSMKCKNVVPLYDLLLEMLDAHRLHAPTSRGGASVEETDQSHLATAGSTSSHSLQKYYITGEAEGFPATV
In short: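 MCF-7 cells stimulated with estradiol, then co-incubated 24 h with compound at 0.25, 0.5, 1 and 10 µM. RNA was reverse-transcribed and GREB1 or TFF1 measured by SYBR Green qPCR: 95 °C 10 min, then 40 cycles of 95 °C 5 s, 60 °C 60 s, 95 °C 15 s. Normalised to GAPDH, ΔΔCT method.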

MCF7 [2] = assay: Cell cycle arrest in human MCF7 cells assessed as accumulation at G2/M phase at 10 uM measured after 48 hrs by propidium iodide staining based flow cytometric analysis (reference value: 12.24%); format: functional
MCF7 [3] = assay: Cell cycle arrest in human MCF7 cells assessed as accumulation at G2/M phase at 1 uM measured after 48 hrs by propidium iodide staining based flow cytometric analysis (reference value: 12.24%); format: functional
MCF7 [4] = assay: Induction of apoptosis in human MCF7 cells assessed as live cells at 10 uM incubated for 24 hrs by AnnexinV-FITC/propidium iodide staining based flow cytometric analysis (reference value: 98.1%); format: functional
MCF7 [5] = assay: Induction of apoptosis in human MCF7 cells assessed as live cells at 1 uM incubated for 24 hrs by AnnexinV-FITC/propidium iodide staining based flow cytometric analysis (reference value: 98.1%); format: functional
MCF7 [6] = assay: Induction of apoptosis in human MCF7 cells assessed as late apoptotic cells at 1 uM incubated for 24 hrs by AnnexinV-FITC/propidium iodide staining based flow cytometric analysis (reference value: 0.7%); format: functional
[7] = Half life in rat plasma; format: ADME, cell-free
MDA-MB-231 = assay: Antiproliferative activity against human MDA-MB-231 cells assessed as reduction in cell growth incubated for 48 hrs by CCK8 assay; format: functional, cell-based; conditions: MDA-MB-231, 48 h
In short: (§1)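 CCK-8 viability assay. Cells seeded at 4000/well in 10% FBS medium for 24 h, then given compound diluted from DMSO stocks into 2% FBS medium at 100, 50, 25, 12.5, 6.25 and 3.125 µM (0.1% DMSO final). After 48 h, CCK-8 was added (0.5 mg/mL) for 2 h at 37 °C and OD450 read. Triplicates; IC50 fitted from mean viability.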

[8] = target: T1, Estrogen receptor (Homo sapiens); assay: Covalent antagonist activity at ERalpha receptor in human ishikawa cells assessed as suppression of E2-stimulated PGR expression at 0.25 to 10 uM measured after 3 days by RT-PCR analysis; format: cell-based; conditions: filed as antagonist, dose 0.25-10 µM, time 3.0 day
In short: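 Ishikawa cells stimulated with E2 and exposed 3 days to compound at 0.25, 0.5, 1 and 10 µM. PGR mRNA quantified by SYBR Green real-time PCR, normalised to GAPDH, ΔΔCT method.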

MCF7 [9] = assay: Induction of apoptosis in human MCF7 cells assessed as necrotic cells at 10 uM incubated for 24 hrs by AnnexinV-FITC/propidium iodide staining based flow cytometric analysis (reference value: 0.4%); format: functional
MCF7 [10] = assay: Induction of apoptosis in human MCF7 cells assessed as late apoptotic cells at 10 uM incubated for 24 hrs by AnnexinV-FITC/propidium iodide staining based flow cytometric analysis (reference value: 0.7%); format: functional
MCF7 [11] = assay: Cell cycle arrest in human MCF7 cells assessed as accumulation at S phase at 10 uM measured after 48 hrs by propidium iodide staining based flow cytometric analysis (reference value: 63.32%); format: functional
MCF7 [12] = assay: Induction of apoptosis in human MCF7 cells assessed as necrotic cells at 1 uM incubated for 24 hrs by AnnexinV-FITC/propidium iodide staining based flow cytometric analysis (reference value: 0.4%); format: functional
MCF7 [13] = assay: Induction of apoptosis in human MCF7 cells assessed as necrotic cells at 5 uM incubated for 24 hrs by AnnexinV-FITC/propidium iodide staining based flow cytometric analysis (reference value: 0.4%); format: functional
MCF7 [14] = assay: Downregulation of ERalpha expression in human MCF7 cells at 5 uM incubated for 24 hrs by DAPI staining based immunofluorescence microscopy; format: functional, cell-based
In short: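 MCF-7 cells on glass slides treated 24 h at 5 µM, washed with PBS and fixed with pre-cooled acetone. ERα immunostained with a red fluorescent label, nuclei counterstained with DAPI; ERα fluorescence intensity quantified.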

Ishikawa = assay: Antiproliferative activity against human Ishikawa cells assessed as reduction in cell growth incubated for 48 hrs by CCK8 assay; format: functional, cell-based; in short: as §1
MCF7 [15] = assay: Antiproliferative activity against human MCF7 cells assessed as reduction in cell growth incubated for 48 hrs by CCK8 assay; format: functional, cell-based; conditions: MCF7, 48 h; in short: as §1
MCF7 [16] = assay: Downregulation of ERalpha expression in human MCF7 cells at 0.5 uM incubated for 24 hrs by Western blot assay; format: functional, cell-based
In short: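 MCF-7 cells were kept in phenol red-free DMEM/F12 with 10% serum for 72 h before plating, then treated at 125, 250 and 500 nM for 24 h. Cells were lysed in RIPA buffer, protein was measured by BCA, and equal amounts were run on 10% SDS-PAGE and transferred to PVDF. ERα band intensity was normalized to GAPDH in each repeat.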

MCF7 [17] = assay: Cell cycle arrest in human MCF7 cells assessed as accumulation at G0/G1 phase at 5 uM measured after 48 hrs by propidium iodide staining based flow cytometric analysis (reference value: 24.44%); format: functional
Estrogen receptor = target: T2, Estrogen receptor (Homo sapiens, UniProt P03372); assay: Induction of ERalpha activity in human ishikawa cells assessed as induction of cell proliferation at 156 to 5000 nM measured after 3 days; format: cell-based; conditions: 72 h, 5 µM, dose 156-5000 nM, time 3 day
T2 sequence (P03372 whole entry): T1 sequence (whole entry)

MCF7 [18] = assay: Induction of apoptosis in human MCF7 cells assessed as early apoptotic cells at 1 uM incubated for 24 hrs by AnnexinV-FITC/propidium iodide staining based flow cytometric analysis (reference value: 0.8%); format: functional

inhibition [1]: Dose-Dependent Effect | half-life [7]: 17 h | IC50 (MDA-MB-231): > 50 µM | inhibition [8]: Active | IC50 (MCF7 [15]): 7.34 µM
SMILES: O=C(/C=C/CNCCOc1ccc(Oc2c(-c3ccc(F)cc3)sc3cc(O)ccc23)cc1)N1CCC1
Activity (MCF7 [2]): 18.3% | Activity (MCF7 [3]): 17.36% | Activity (MCF7 [4]): 73.6% | Activity (MCF7 [5]): 97.8% | Activity (MCF7 [6]): 1.2% | Activity (MCF7 [9]): 0.5% | Activity (MCF7 [10]): 13.2% | Activity (MCF7 [11]): 38.75% | Activity (MCF7 [12]): 0.2% | Activity (MCF7 [13]): 0.4% | inhibition (MCF7 [14]): Active | IC50 (Ishikawa): 6.56 µM | inhibition (MCF7 [16]): Active | Activity (MCF7 [17]): 37.54% | Activity (Estrogen receptor): Not Active | Activity (MCF7 [18]): 0.8%
